Assay results: ChEMBL document CHEMBL1123529, “Analogues of substance P. Peptides containing D-amino acid residues in various positions of substance P and displaying agonist or receptor selective antagonist effects” (1986)
“And” between values parts separate entries of the source, which are not always exact repeats. Identical values can stand only once.

Legend:
[1] = In vitro antagonistic activity against Substance P on guinea pig ileum at concentration of 10 uM.; type: functional, Cavia porcellus
Procedure, shortened: (§1)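 Dose-response curves used a 3-min cycle with 1-min contact and washout, with SP or SP(6-11)-hexapeptide as agonist. Dose ratio is the agonist EC50 with antagonist divided by the EC50 alone. At least two preparations per compound; ratios under 2 were considered insignificant.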

[2] = In vitro antagonistic activity against Substance P(6-11) in guinea pig ileum at concentration of 10 uM.; type: functional, Cavia porcellus; procedure, shortened: as §1
[3] = biological target: Substance-P receptor (Cavia porcellus) (UniProt P30547); test: Evaluated in vitro for percent agonist activity in guinea pig ileum (substance P receptor); type: functional, tissue-based
Sequence of Substance-P receptor (Cavia porcellus) (P30547 whole entry): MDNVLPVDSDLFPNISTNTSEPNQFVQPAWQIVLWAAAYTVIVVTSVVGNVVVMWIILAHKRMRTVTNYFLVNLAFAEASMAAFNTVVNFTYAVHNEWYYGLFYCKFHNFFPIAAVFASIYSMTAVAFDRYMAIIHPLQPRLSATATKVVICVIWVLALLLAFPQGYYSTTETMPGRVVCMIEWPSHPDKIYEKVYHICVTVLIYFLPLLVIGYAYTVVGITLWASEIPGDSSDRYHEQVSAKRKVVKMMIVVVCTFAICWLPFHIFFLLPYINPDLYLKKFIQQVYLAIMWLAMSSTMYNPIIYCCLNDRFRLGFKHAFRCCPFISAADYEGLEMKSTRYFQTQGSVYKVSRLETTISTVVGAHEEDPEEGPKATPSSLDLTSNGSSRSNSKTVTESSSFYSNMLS

[4] = biological target: Substance-P receptor (Cavia porcellus) (UniProt P30547); test: Antagonistic activity against Substance P(6-11) receptor in guinea pig ileum at concentration of 5 uM.; type: functional, tissue-based
Procedure, shortened: (§2)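 Distal ileum from Dunkin-Hartley guinea pigs (300-350 g, both sexes) in a Krebs organ bath at 37 °C, gassed with 95% O2/5% CO2. Agonist (SP or SP(6-11)) dose-response curves run on a 3-min cycle with 1-min contact, with and without antagonist. Dose ratio = agonist EC50 with antagonist / EC50 alone. At least two preparations per compound; ratios below 2 taken as insignificant.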

[5] = biological target: Substance-P receptor (Cavia porcellus) (UniProt P30547); test: Antagonistic activity against Substance P receptor in guinea pig ileum at concentration of 5 uM.; type: functional, tissue-based; procedure, shortened: as §2

Structure (SMILES) | SP [3] | Activity [1] | Activity [2] | further results
COC(=O)[C@H](CCSC)NC(=O)[C@H](CC(C)C)NC(=O)CNC(=O)[C@H](Cc1ccccc1)NC(=O)[C@H](Cc1ccccc1)NC(=O)[C@@H](Cc1ccccc1)NC(=O)[C@@H](Cc1ccccc1)NC(=O)[C@@H]1CCCN1C(=O)[C@H](CCCCNC(=O)OCc1ccccc1)NC(=O)[C@@H]1CCCN1C(=O)[C@H](CCCN=C(N)N)NC(=O)OCc1ccccc1 |  | <2 dose ratio | <2 dose ratio | 
COC(=O)[C@@H](CCSC)NC(=O)[C@H](CC(C)C)NC(=O)CNC(=O)[C@H](Cc1ccccc1)NC(=O)[C@H](Cc1ccccc1)NC(=O)[C@@H](NC(=O)[C@H](NC(=O)[C@@H]1CCCN1C(=O)[C@H](CCCCN)NC(=O)[C@@H]1CCCN1C(=O)[C@@H](N)CCCN=C(N)N)C(C)C)C(C)C | 0.005% |  |  | 
COC(=O)[C@H](CCSC)NC(=O)[C@H](CC(C)C)NC(=O)CNC(=O)[C@H](Cc1ccccc1)NC(=O)[C@H](Cc1ccccc1)NC(=O)[C@@H](Cc1ccccc1)NC(=O)[C@@H](Cc1ccccc1)NC(=O)[C@@H]1CCCN1C(=O)[C@H](CCCCN)NC(=O)[C@@H]1CCCN1C(=O)[C@@H](N)CCCN=C(N)N |  | <2 dose ratio | <2 dose ratio | 
COC(=O)[C@@H](CCSC)NC(=O)[C@H](CC(C)C)NC(=O)[C@@H](Cc1c[nH]c2ccccc12)NC(=O)[C@@H](Cc1c[nH]c2ccccc12)NC(=O)[C@@H](Cc1c[nH]c2ccccc12)NC(=O)[C@H](CCC(N)=O)NC(=O)[C@H](CCC(N)=O)NC(=O)[C@@H]1CCCN1C(=O)[C@H](CCCCN)NC(=O)[C@@H]1CCCN1C(=O)[C@@H](N)CCCN=C(N)N |  | 3.9 dose ratio and 7.2 dose ratio | 9.9 dose ratio | 
COC(=O)[C@@H](CCSC)NC(=O)[C@H](CC(C)C)NC(=O)CNC(=O)[C@H](NC(=O)[C@H](NC(=O)[C@H](CCC(N)=O)NC(=O)[C@H](CCC(N)=O)NC(=O)[C@@H]1CCCN1C(=O)[C@H](CCCCNC(=O)OCc1ccccc1)NC(=O)[C@@H]1CCCN1C(=O)[C@H](CCCN=C(N)N)NC(=O)OCc1ccccc1)C(C)C)C(C)C |  | <2 dose ratio | <2 dose ratio | 
COC(=O)[C@@H](CCSC)NC(=O)[C@H](CC(C)C)NC(=O)[C@@H](Cc1c[nH]c2ccccc12)NC(=O)[C@@H](Cc1c[nH]c2ccccc12)NC(=O)[C@@H](Cc1c[nH]c2ccccc12)NC(=O)[C@H](CCC(N)=O)NC(=O)[C@H](CCC(N)=O)NC(=O)[C@@H]1CCCN1C(=O)[C@H](CCCCNC(=O)OCc1ccccc1)NC(=O)[C@@H]1CCCN1C(=O)[C@H](CCCN=C(N)N)NC(=O)OCc1ccccc1 |  | <2 dose ratio | <2 dose ratio | 
COC(=O)[C@@H](CCSC)NC(=O)[C@H](CC(C)C)NC(=O)CNC(=O)[C@H]1CCCN1C(=O)[C@H]1CCCN1C(=O)[C@H](CCC(N)=O)NC(=O)[C@H](CCC(N)=O)NC(=O)[C@@H]1CCCN1C(=O)[C@H](CCCCNC(=O)OCc1ccccc1)NC(=O)[C@@H]1CCCN1C(=O)[C@H](CCCN=C(N)N)NC(=O)OCc1ccccc1 | < 0.0001% | <2 dose ratio | <2 dose ratio | 
COC(=O)[C@H](CCSC)NC(=O)[C@H](CC(C)C)NC(=O)CNC(=O)[C@H](Cc1ccccc1)NC(=O)[C@H](Cc1ccccc1)NC(=O)[C@H](NC(=O)[C@H](NC(=O)[C@@H]1CCCN1C(=O)[C@H](CCCCNC(=O)OCc1ccccc1)NC(=O)[C@@H]1CCCN1C(=O)[C@H](CCCN=C(N)N)NC(=O)OCc1ccccc1)C(C)C)C(C)C |  | <2 dose ratio | <2 dose ratio | 
COC(=O)[C@@H](CCSC)NC(=O)[C@H](CC(C)C)NC(=O)[C@@H](Cc1c[nH]c2ccccc12)NC(=O)[C@@H](Cc1c[nH]c2ccccc12)NC(=O)[C@@H](Cc1c[nH]c2ccccc12)NC(=O)[C@H](CCC(N)=O)NC(=O)[C@H](CCC(N)=O)NC(=O)[C@@H]1CCCN1C(=O)[C@H](CCCCNC(=O)OCc1ccccc1)NC(=O)[C@@H]1CCCN1C(=O)[C@@H](N)CCCN=C(N)N |  | 10 dose ratio | 5.6 dose ratio | 
CSCC[C@@H](NC(=O)[C@H](CC(C)C)NC(=O)CNC(=O)[C@H](Cc1ccccc1)NC(=O)[C@H](Cc1ccccc1)NC(=O)[C@@H](NC(=O)[C@H](NC(=O)[C@@H]1CCCN1C(=O)[C@H](CCCCN)NC(=O)[C@@H]1CCCN1C(=O)[C@@H](N)CCCN=C(N)N)C(C)C)C(C)C)C(=O)O | 6.4% |  |  | 
CSCC[C@H](NC(=O)[C@H](CC(C)C)NC(=O)CNC(=O)[C@H](Cc1ccccc1)NC(=O)[C@H](Cc1ccccc1)NC(=O)[C@H](NC(=O)[C@H](NC(=O)[C@@H]1CCCN1C(=O)[C@H](CCCCNC(=O)OCc1ccccc1)NC(=O)[C@@H]1CCCN1C(=O)[C@H](CCCN=C(N)N)NC(=O)OCc1ccccc1)C(C)C)C(C)C)C(=O)O |  | <2 dose ratio | <2 dose ratio | 
COC(=O)[C@@H](CCSC)NC(=O)[C@H](CC(C)C)NC(=O)CNC(=O)[C@H](Cc1ccccc1)NC(=O)[C@H](Cc1ccccc1)NC(=O)[C@@H]1CCCN1C(=O)[C@H]1CCCN1C(=O)[C@@H]1CCCN1C(=O)[C@H](CCCCN)NC(=O)[C@@H]1CCCN1C(=O)[C@@H](N)CCCN=C(N)N | 0.066% |  |  | 
CSCC[C@@H](NC(=O)[C@H](CC(C)C)NC(=O)[C@@H](Cc1c[nH]c2ccccc12)NC(=O)[C@@H](Cc1c[nH]c2ccccc12)NC(=O)[C@@H](Cc1c[nH]c2ccccc12)NC(=O)[C@H](CCC(N)=O)NC(=O)[C@H](CCC(N)=O)NC(=O)[C@@H]1CCCN1C(=O)[C@H](CCCCNC(=O)OCc1ccccc1)NC(=O)[C@@H]1CCCN1C(=O)[C@H](CCCN=C(N)N)NC(=O)OCc1ccccc1)C(=O)O |  | <2 dose ratio |  | 

More lines, main results first:

SP [3] | Structure (SMILES) | Activity [1] | Activity [2] | further results
63% | CSCC[C@H](NC(=O)[C@H](CC(C)C)NC(=O)CNC(=O)[C@H](Cc1ccccc1)NC(=O)[C@H](Cc1ccccc1)NC(=O)[C@H](CCC(N)=O)NC(=O)[C@H](CCC(N)=O)NC(=O)C1CCCN1C(=O)[C@H](CCCCNC(=O)OCc1ccccc1)NC(=O)C1CCCN1C(=O)[C@H](CCCN=C(N)N)NC(=O)OCc1ccccc1)C(=O)O (stereo in doubt) |  |  | 
< 0.0001% | COC(=O)[C@@H](CCSC)NC(=O)[C@H](CC(C)C)NC(=O)CNC(=O)[C@@H](NC(=O)[C@H](NC(=O)[C@H](CCC(N)=O)NC(=O)[C@H](CCC(N)=O)NC(=O)[C@@H]1CCCN1C(=O)[C@H](CCCCNC(=O)OCc1ccccc1)NC(=O)[C@@H]1CCCN1C(=O)[C@H](CCCN=C(N)N)NC(=O)OCc1ccccc1)C(C)C)C(C)C |  |  | 
< 0.0001% | CSCC[C@@H](NC(=O)[C@H](CC(C)C)NC(=O)CNC(=O)[C@H](Cc1ccccc1)NC(=O)[C@H](Cc1ccccc1)NC(=O)[C@@H](NC(=O)[C@H](NC(=O)[C@@H]1CCCN1C(=O)[C@H](CCCCNC(=O)OCc1ccccc1)NC(=O)[C@@H]1CCCN1C(=O)[C@H](CCCN=C(N)N)NC(=O)OCc1ccccc1)C(C)C)C(C)C)C(=O)O |  |  | 
< 0.0001% | COC(=O)[C@@H](CCSC)NC(=O)C(Cc1ccccc1)NC(=O)C(Cc1ccccc1)NC(=O)C(Cc1ccccc1)NC(=O)C(Cc1ccccc1)NC(=O)[C@H](CCC(N)=O)NC(=O)[C@H](CCC(N)=O)NC(=O)[C@@H]1CCCN1C(=O)[C@H](CCCCNC(=O)OCc1ccccc1)NC(=O)[C@@H]1CCCN1C(=O)[C@H](CCCN=C(N)N)NC(=O)OCc1ccccc1 (stereo in doubt) | <2 dose ratio | <2 dose ratio | 
0% | COC(=O)[C@H](CCSC)NC(=O)[C@H](Cc1c[nH]c2ccccc12)NC(=O)[C@@H](Cc1c[nH]c2ccccc12)NC(=O)[C@H](Cc1ccccc1)NC(=O)[C@H](Cc1ccccc1)NC(=O)[C@H](CCC(N)=O)NC(=O)[C@H](CCC(N)=O)NC(=O)[C@@H]1CCCN1C(=O)[C@H](CCCCNC(=O)OCc1ccccc1)NC(=O)[C@@H]1CCCN1C(=O)[C@H](CCCN=C(N)N)NC(=O)OCc1ccccc1 |  |  | Activity [4]: < 2 dose ratio; Activity [5]: < 2 dose ratio
< 0.0001% | COC(=O)[C@@H](CCSC)NC(=O)[C@H](CC(C)C)NC(=O)CNC(=O)[C@H](Cc1ccccc1)NC(=O)[C@H](Cc1ccccc1)NC(=O)[C@H](Cc1ccccc1)NC(=O)[C@@H](Cc1ccccc1)NC(=O)[C@@H]1CCCN1C(=O)[C@H](CCCCNC(=O)OCc1ccccc1)NC(=O)[C@@H]1CCCN1C(=O)[C@H](CCCN=C(N)N)NC(=O)OCc1ccccc1 |  |  | 
15% | CSCC[C@H](NC(=O)[C@H](CC(C)C)NC(=O)CNC(=O)[C@H](Cc1ccccc1)NC(=O)[C@H](Cc1ccccc1)NC(=O)[C@H](CCC(N)=O)NC(=O)[C@H](CCC(N)=O)NC(=O)C1CCCN1C(=O)[C@H](CCCCN)NC(=O)C1CCCN1C(=O)[C@@H](N)CCCN=C(N)N)C(N)=O (stereo in doubt) |  |  | 
7% | COC(=O)[C@H](CCSC)NC(=O)[C@H](CC(C)C)NC(=O)CNC(=O)[C@H](Cc1ccccc1)NC(=O)[C@H](Cc1ccccc1)NC(=O)[C@H](CCC(N)=O)NC(=O)[C@H](CCC(N)=O)NC(=O)C1CCCN1C(=O)[C@H](CCCCNC(=O)OCc1ccccc1)NC(=O)C1CCCN1C(=O)[C@H](CCCN=C(N)N)NC(=O)OCc1ccccc1 (stereo in doubt) |  |  | 
0% | COC(=O)[C@@H](CCSC)NC(=O)[C@H](CC(C)C)NC(=O)CNC(=O)[C@H](Cc1ccccc1)NC(=O)[C@H](Cc1ccccc1)NC(=O)[C@H](Cc1ccccc1)NC(=O)[C@@H](Cc1ccccc1)NC(=O)[C@@H]1CCCN1C(=O)[C@H](CCCCN)NC(=O)[C@@H]1CCCN1C(=O)[C@@H](N)CCCN=C(N)N |  |  | 
